Reference: ChEMBL document CHEMBL1667787, “Synthesis and in vitro cytotoxicity evaluation of some fluorinated hexahydropyrimidine derivatives” (Bioorg Med Chem Lett, 2011)

Experiment: Cytotoxicity against human COLO320 cells after 72 hrs by Alamar Blue assay
Type: functional, cell-based
Conditions: COLO 320, 72 h
In short: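 COLO 320 HSR cells (ATCC) kept in RPMI 1640 with 10% FBS, bicarbonate, pyruvate, Hepes and antibiotics at 37 °C, 5% CO2. Seeded 1 × 10^4 cells/well, attached 24 h, then exposed 72 h to compound or DMSO vehicle. AlamarBlue added 1:10, incubated overnight at 37 °C, fluorescence read at 560 nm excitation/590 nm emission. Triplicates, means; IC50 by linear regression.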

Going from `CCOC(=O)C1=C(C(F)(F)F)NC(SCC(=O)c2ccc(C(F)(F)F)cc2)NC1c1ccc2c(c1)OCO2` (stereo unspecified) to `CCOC(=O)C1=C(C(F)(F)F)NC(=S)NC1c1ccc2c(c1)OCO2` (stereo unspecified), the IC50 rises from 8.1 µM to 12.2 µM (1.5-fold). The first is the more potent here.

Going from `O=C(c1ccco1)[C@@H]1[C@@H](c2cccc(O)c2)NC(=S)N[C@@]1(O)C(F)(F)F` to `O=C(c1ccco1)[C@@H]1[C@@H](c2ccccc2)NC(=S)N[C@@]1(O)C(F)(F)F`, the IC50 falls from > 100 µM to 63 µM. The second is the more potent here.

`O=C(c1cccs1)[C@@H]1[C@@H](c2cccc(O)c2)NC(=S)N[C@@]1(O)C(F)(F)F` and `COc1ccc([C@H]2NC(=S)N[C@@](O)(C(F)(F)F)[C@@H]2C(=O)c2cccs2)cc1` are within 1.5-fold of each other in IC50: 72 µM for the first, 75 µM for the second.

`COC(=O)[C@@H]1[C@@H](c2cccc(O)c2)NC(=S)N[C@@]1(O)C(F)(F)F` and `CCOC(=O)[C@@H]1[C@@H](c2cccc(O)c2)NC(=S)N[C@@]1(O)C(F)(F)F` cannot be ordered by IC50: > 100 µM for the first, > 100 µM for the second.

First: CCOC(=O)[C@@H]1[C@@H](c2cccc(C#N)c2)NC(=S)N[C@@]1(O)C(F)(F)F
Second: CCOC(=O)[C@@H]1[C@@H](c2ccc(F)cc2)NC(=S)N[C@@]1(O)C(F)(F)F
The IC50 of the first is higher: > 100 µM for the first, 75 µM for the second. The second is the more potent here.

`CCOC(=O)[C@@H]1[C@@H](c2ccc3c(c2)OCO3)NC(=S)N[C@@]1(O)C(F)(F)F` and `O=C(c1ccco1)[C@@H]1[C@@H](c2ccc3c(c2)OCO3)NC(=S)N[C@@]1(O)C(F)(F)F` are within 1.5-fold of each other in IC50: 75 µM for the first, 67 µM for the second.

Compared with `CCOC(=O)[C@@H]1[C@@H](c2ccccc2Br)NC(=S)N[C@@]1(O)C(F)(F)F`, `COc1ccc([C@H]2NC(=S)N[C@@](O)(C(F)(F)F)[C@@H]2C(=O)c2ccco2)cc1` is 6.3-fold lower in IC50: 73 µM for the first, 11.5 µM for the second. The second is the more potent here.

Going from `O=C(c1cccs1)[C@@H]1[C@@H](c2ccc3c(c2)OCO3)NC(=S)N[C@@]1(O)C(F)(F)F` to `O=C(c1ccc2ccccc2c1)[C@@H]1[C@@H](c2ccc3c(c2)OCO3)NC(=S)N[C@@]1(O)C(F)(F)F`, the IC50 falls from 62.5 µM to 9.9 µM (6.3-fold).
